Experiments:
[1] = biological target: T1, Serine protease 1 (Homo sapiens, UniProt P07477); assay: In vitro inhibitory activity against trypsin
In short: (§1)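 Enzyme was preincubated 1 h at room temperature with inhibitor across 14 concentrations (1 nM–100 μM final). A405 was read kinetically over 10 min at 37 °C. Percent inhibition came from the linear progress-curve slopes, typically in duplicate.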

[2] = biological target: T2, Prothrombin (Homo sapiens, UniProt P00734); assay: Inhibition of thrombin; in short: as §1
[3] = biological target: Coagulation factor X (Homo sapiens, UniProt P00742); assay: In vitro inhibition of coagulation factor Xa.; in short: as §1
Coagulation factor X, sequence (P00742 41-179 limits assumed): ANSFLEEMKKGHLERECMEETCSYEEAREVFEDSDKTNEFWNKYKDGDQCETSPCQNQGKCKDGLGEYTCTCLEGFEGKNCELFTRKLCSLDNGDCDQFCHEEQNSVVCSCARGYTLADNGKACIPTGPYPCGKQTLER
Coagulation factor X, sequence (P00742 235-488 limits assumed): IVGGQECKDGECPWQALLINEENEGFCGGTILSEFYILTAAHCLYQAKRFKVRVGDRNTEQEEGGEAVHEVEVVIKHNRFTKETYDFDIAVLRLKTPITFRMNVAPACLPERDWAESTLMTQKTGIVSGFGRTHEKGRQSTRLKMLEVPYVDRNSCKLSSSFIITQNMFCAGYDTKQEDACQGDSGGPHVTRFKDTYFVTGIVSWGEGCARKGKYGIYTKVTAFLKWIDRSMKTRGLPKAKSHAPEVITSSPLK

[4] = biological target: T3, Plasminogen (Homo sapiens, UniProt P00747); assay: Inhibition of plasmin at 100 uM
T3 sequence (P00747 97-580 limits assumed): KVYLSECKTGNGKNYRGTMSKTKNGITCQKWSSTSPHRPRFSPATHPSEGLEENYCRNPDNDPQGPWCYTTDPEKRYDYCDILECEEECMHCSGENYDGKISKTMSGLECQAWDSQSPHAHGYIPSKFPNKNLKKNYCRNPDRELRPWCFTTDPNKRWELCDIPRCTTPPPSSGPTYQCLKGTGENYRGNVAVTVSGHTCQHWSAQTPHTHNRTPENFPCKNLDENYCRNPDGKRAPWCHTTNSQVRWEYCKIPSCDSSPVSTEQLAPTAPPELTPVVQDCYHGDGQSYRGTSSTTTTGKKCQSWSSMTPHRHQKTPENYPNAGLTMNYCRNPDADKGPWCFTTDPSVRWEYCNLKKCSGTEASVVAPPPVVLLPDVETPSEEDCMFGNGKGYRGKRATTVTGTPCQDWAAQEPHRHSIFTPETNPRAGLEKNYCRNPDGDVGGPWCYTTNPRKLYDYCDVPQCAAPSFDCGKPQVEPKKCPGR
T3 sequence (P00747 581-810 limits assumed): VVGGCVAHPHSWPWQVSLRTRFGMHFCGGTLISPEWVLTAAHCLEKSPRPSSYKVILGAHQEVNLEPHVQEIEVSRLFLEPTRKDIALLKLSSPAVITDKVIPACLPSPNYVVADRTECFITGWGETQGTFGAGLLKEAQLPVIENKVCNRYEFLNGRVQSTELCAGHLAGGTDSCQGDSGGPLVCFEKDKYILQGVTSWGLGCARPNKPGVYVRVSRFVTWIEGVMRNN

[5] = biological target: T3, Plasminogen; assay: Compound was tested for in vitro inhibitory activity against plasmin; in short: as §1
[6] = biological target: T2, Prothrombin; assay: Inhibition of thrombin at 100 uM
[7] = biological target: T1, Serine protease 1; assay: In vitro inhibitory activity against trypsin at 100 uM
[8] = biological target: T3, Plasminogen; assay: Compound was tested for in vitro inhibitory activity against plasmin at 100 uM
[9] = biological target: T2, Prothrombin; assay: Compound was tested for in vitro inhibitory activity against thrombin at 100 uM

T1 sequence (P07477 whole entry): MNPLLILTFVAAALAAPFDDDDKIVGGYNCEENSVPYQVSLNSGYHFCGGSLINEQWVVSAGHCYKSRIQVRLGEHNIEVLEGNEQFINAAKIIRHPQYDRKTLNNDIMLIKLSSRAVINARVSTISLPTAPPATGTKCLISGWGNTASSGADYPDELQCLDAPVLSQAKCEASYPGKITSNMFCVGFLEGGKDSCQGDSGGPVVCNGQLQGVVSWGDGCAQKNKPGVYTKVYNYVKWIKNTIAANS

Row | SMILES | IC50 [1] [µM] | IC50 [2] [µM] | IC50 [3] [µM] | inhibition [4] [%] | IC50 [5] [µM] | inhibition [6] [%] | inhibition [7] [%] | inhibition [8] [%] | inhibition [9] [%]
1 | CC1CCCC(C)N1CCCCN1C(=O)C(c2cccc(C(=N)N)c2)Oc2ccccc21 (configuration not stated) | 0.3 | 1.1 | 0.012 |  | 38 |  |  |  | 
2 | CC1CCCC(C)N1CCCCCN1C(=O)C(c2ccc(C(=N)N)cc2)Oc2ccccc21 (configuration not stated) | 13 | 1.7 | 7.9 | 80 |  |  |  |  | 
3 | N=C(N)c1cccc(C2Oc3ccccc3N(CCCCCN)C2=O)c1 (configuration not stated) | 4.3 |  | 6.3 |  |  | 60 |  | 64 | 
4 | N=C(N)c1cccc(C2Oc3ccccc3N(CCCCCN3CCOCC3)C2=O)c1 (configuration not stated) | 1.1 | 2.2 | 0.24 |  |  |  |  | 70 | 
5 | CC1CCCC(C)N1CCCCCN1C(=O)C(c2ccccc2)Oc2ccccc21 (configuration not stated) |  |  | 27 |  |  | 19 | 2.8 | 26 | 
6 | CC1CCCC(C)N1CCCCCN1C(=O)C(c2cccc(CN)c2)Oc2ccccc21 (configuration not stated) | 7.8 |  | 0.84 |  | 25 |  |  |  | 64

Further lines, results first:

Row | IC50 [1] [µM] | IC50 [2] [µM] | IC50 [3] [µM] | inhibition [4] [%] | IC50 [5] [µM] | inhibition [6] [%] | inhibition [7] [%] | inhibition [8] [%] | inhibition [9] [%] | SMILES
7 | 39 | 65 | 16 | 23 |  |  |  |  |  | CC1CCCC(C)N1CCCCCN1C(=O)C(c2ccccc2Cl)Oc2ccccc21 (configuration not stated)
8 | 2.1 | 5.6 | 0.068 |  | 12 |  |  |  |  | CC1CCCC(C)N1CCCCCCN1C(=O)C(c2cccc(C(=N)N)c2)Oc2ccccc21 (configuration not stated)
9 |  |  | 28 | 13 |  | 33 | 18 |  |  | Cc1ccc(C2Oc3ccccc3N(CCCCCN3C(C)CCCC3C)C2=O)cc1 (configuration not stated)
10 |  |  |  | 29 |  | 20 | 5.2 |  |  | CC1CCCC(C)N1CCCCCN1C(=O)C(c2cccc(C(=N)S)c2)Oc2ccccc21 (configuration not stated)
11 | 2.5 | 1.9 | 1.6 |  | 2.2 |  |  |  |  | CCCCCCN(CCCCCC)CCCCCN1C(=O)C(c2cccc(C(=N)N)c2)Oc2ccccc21 (configuration not stated)
12 |  |  | 26 | 25 |  | 47 | 14 |  |  | CC1CCCC(C)N1CCCCCN1C(=O)C(c2ccc(Cl)c(Cl)c2)Oc2ccccc21 (configuration not stated)
13 |  |  | 1.5 |  |  |  |  |  |  | CC1CCCC(C)N1CCCCCN1C(=O)C(c2cccc(C(N)=NN3CCOCC3)c2)Oc2ccccc21 (configuration not stated)
14 |  |  | 34 | 44 |  | 32 | 7.8 |  |  | CC1CCCC(C)N1CCCCCN1C(=O)C(c2ccc(C(=N)S)cc2)Oc2ccccc21 (configuration not stated)

— ChEMBL document CHEMBL1133480, “Rational design, synthesis, and biological activity of benzoxazinones as novel factor Xa inhibitors” (J Med Chem, 2000)
